Measurements from different studies.
Each line is one published result; the experiments were not run side by side.
Effect on: cell growth or viability

CC(C)(C)c1cnc(CSc2cnc(NC(=O)C3CCN(C(=O)CCCCCCCN4Cc5cc6c(cc5C4)C(=O)N(C4CCC(=O)NC4=O)C6=O)CC3)s2)o1 (stereo not drawn) gave an IC50 of 0.0066 µM (REH; MTT).
For Nc1ccccc1NC(=O)c1ccc(Cn2cnc3c(Nc4ccc(Br)cc4F)ncnc32)cc1, the IC50 was 1.54 µM (NALM-6; MTT; 72 h).
The IC50 of COc1cc([C@@H]2c3cc4c(cc3[C@@H](O[C@@H]3O[C@@H]5CO[C@@H](C)O[C@H]5[C@H](O)[C@H]3O)[C@H]3COC(=O)[C@H]23)OCO4)cc(OC)c1O is reported as 0.061 µM (MOLT-3; XTT).
For CN1C(=O)C(=O)c2cc3c(c4c2c1cc1ccccc14)OCO3, the IC50 was 20.4 µM (MOLT-3; XTT; 75 h).
With CC1=CC(=O)C(C(C)C)=CC1=O the IC50 was 8.9 µM (PANC-1; SRB; 48 h).
The IC50 of C=C1C[C@@]23CC[C@H]4[C@@](C)(CCC[C@@]4(C)C(=O)O)[C@@H]2CC[C@@H]1C3 is reported as 116 µM (MOLT-3; XTT; 75 h).
O=C(NO)c1ccc(Cn2cnc3c(Nc4ccc(Cl)cc4)ncnc32)cc1 has an IC50 of 0.41 µM (NALM-6; MTT; 72 h).
Cc1ncsc1-c1ccc([C@H](C)NC(=O)[C@@H]2C[C@@H](O)CN2C(=O)[C@@H](NC(=O)CN2CCN(c3cc(-c4ccccc4O)nnc3N)CC2)C(C)(C)C)cc1 has an IC50 of 0.215 µM (NCI-H1944; ATP luminescence; 7 days).
The IC50 of O=C(NO)c1ccc(Cn2cnc3c(Nc4ccc(Br)cc4F)ncnc32)cc1 is reported as 2.12 µM (NALM-6; MTT; 72 h).
For Cc1cccc(N=C2C(=O)N(Cc3ccc(Br)cc3)c3ccccc32)c1, the IC50 was 26 µM (L02; MTT; 48 h).
COc1cccc2c1C(=O)c1c(O)c3c(c(O)c1C2=O)C[C@@](O)(C(=O)CO)C[C@@H]3O[C@H]1C[C@H](N)[C@H](O)[C@H](C)O1 gave an IC50 of 0.12 µM (CAL-51; ATP luminescence; 72 h).
The IC50 of CCc1ccc(N=C2C(=O)N(Cc3ccccc3)c3ccccc32)cc1 is reported as 86.7 µM (L02; MTT; 48 h).
The IC50 of Nc1nnc(-c2ccccc2O)cc1N1CC2CCC(C1)N2c1ccnc(F)c1 is reported as > 1 µM (NCI-H1944; ATP luminescence; 7 days).
For O=C1C(=Nc2ccccc2I)c2ccccc2N1Cc1cccc(Cl)c1, the IC50 was 19.1 µM (L02; MTT; 48 h).
COc1cccc2c1cc1c3c(cc4c(c32)OCO4)C(=O)N1C gave an IC50 of 50.3 µM (MOLT-3; XTT; 75 h).
O=C1C(=Nc2ccc(Cl)cc2)c2ccccc2N1Cc1ccc(Br)cc1 gave an IC50 of > 100 µM (L02; MTT; 48 h).
COc1ccc(Nc2ncnc3c2ncn3Cc2ccc(C(=O)Nc3ccccc3N)cc2)cc1 has an IC50 of 7.81 µM (NALM-6; MTT; 72 h).
The IC50 of C(=N\Nc1cc(N/N=C/c2ccc3ccccc3n2)ncn1)/c1ccc2ccccc2n1 is reported as > 100 µM (L02; MTT; 48 h).
Cc1cccc(N=C2C(=O)N(Cc3cccc(Cl)c3)c3ccccc32)c1 gave an IC50 of 25.8 µM (L02; MTT; 48 h).
For C(=N\Nc1cc(N/N=C/c2cccc3cccnc23)ncn1)/c1cccc2cccnc12, the IC50 was 31.6 µM (L02; MTT; 48 h).
CS(=O)(=O)CCNCc1ccc(-c2ccc3ncnc(Nc4ccc(OCc5cccc(F)c5)c(Cl)c4)c3c2)o1 has an IC50 of 0.0544 µM (HCC1419; ATP luminescence).
With CC(C)c1cccc(C(C)C)c1N=C1C(=O)Nc2ccccc21 the IC50 was 31.6 µM (L02; MTT; 48 h).
CCOc1cc2ncc(C#N)c(Nc3ccc(OCc4ccccn4)c(Cl)c3)c2cc1NC(=O)/C=C/CN(C)C gave an IC50 of 0.014 µM (HCC1419; ATP luminescence).
O=C1Nc2ccccc2C1=Nc1ccc(Cl)cc1 has an IC50 of 28.4 µM (L02; MTT; 48 h).
